High-throughput results as filed in PubChem.
Hits are enriched below; roughly 1.6% of the tested compounds scored in any of these assays.
ABHD5 PLIN5 PPI – ABHD5-PLIN5 protein interaction inhibition | inhibition, % at 4 µM | hit rate 0.78% among 360,000 | AID 602281 | Q00G26+Q8WTS1 | Split G. princeps luciferase complementation, luminescence, 4 h;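 active = inhibition above the mean inhibition across every tested compound plus 3 SD, cut at about 22% in these data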
NOD2-RIPK2 inh – blocks binding of human NOD2 to RIPK2; CHO BLA complementation NOD2-RIPK2, CCF4 ratio; inhibition, % at 4.98 µM; hit rate 0.38% among 360,000; O43353; in the data active = inhibition above about 21%
Dynein cargo inh – dynein cargo transport inhibition; hit rate 0.47% among 220,000; z-score, hits read low; 3617.4 mouse cells, GR-EGFP nuclear translocation imaging; test concentration mostly 20 µM; stimulated with dexamethasone, 1 µM; hits give low values;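 active = plate z-score of nuclear minus cytoplasmic receptor signal below a set negative limit, without overly bright fluorescence or cell loss, cut at about -3.5 in these data, passing the limit was not always enough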;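 also: z-score of nuclear minus cytoplasmic ring GR-EGFP intensity difference per well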
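Buffer or medium: tet-free, stripped-serum medium; Also added: dexamethasone, 1.0 µM final; Technique: high-content fluorescence imaging after fixation; Times: 48 h induction, 1 h compound, 30 min dex at 37 °C; Read-out: per-cell GR-EGFP intensity, nucleus versus surrounding cytoplasmic ring, well-averaged.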
TLR9-MyD88 block – blocks human TLR9 binding to MyD88 | hit rate 0.21% among 340,000 | CHO BLA complementation TLR9-MyD88, CCF4 FRET ratio | inhibition, % at 4.98 µM | Q9NR96+Q99836;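 active = inhibition above the mean over all tested compounds plus 3 SD, cut at about 21% in these data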
Beta2AR agonist – activates human beta-2 adrenergic receptor causing internalization | P07550 | AID 504454 | Am2.2-beta2AR cells, FAP receptor internalization, flow cytometry | response, % (test concentration not listed) | hit rate 0.43% among 340,000;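 active = response above a set limit, near 3 SD of response in nonfluorescent compounds, cut at about 42% in these data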
Target sequence (P07550 whole entry, looked up): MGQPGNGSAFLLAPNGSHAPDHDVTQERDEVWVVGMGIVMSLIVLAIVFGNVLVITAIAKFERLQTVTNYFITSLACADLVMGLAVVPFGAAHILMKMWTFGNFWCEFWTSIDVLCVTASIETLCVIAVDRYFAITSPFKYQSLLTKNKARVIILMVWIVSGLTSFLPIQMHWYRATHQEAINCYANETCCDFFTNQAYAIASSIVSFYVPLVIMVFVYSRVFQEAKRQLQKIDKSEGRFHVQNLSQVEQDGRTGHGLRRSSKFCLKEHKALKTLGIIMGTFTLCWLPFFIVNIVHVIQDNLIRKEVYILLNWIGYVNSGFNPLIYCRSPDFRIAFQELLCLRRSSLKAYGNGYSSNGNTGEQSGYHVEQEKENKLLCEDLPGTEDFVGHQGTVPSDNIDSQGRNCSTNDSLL
TLR4-MyD88 BLA – inhibitors of human TLR4-MyD88 binding | O00206+Q99836 | HeLa CL3-4 TLR4/MyD88 BLA complementation, FRET ratio | inhibition, % at 8.4 µM | hit rate 0.18% among 200,000; in the data active = inhibition above about 25%
TLR4 MyD88 cnf – TLR4-MyD88 interaction inhibition confirmed | HeLa CL3-4 BLA complementation, CCF4 FRET ratio | inhibition, % at 8.4 µM | shares compounds with TLR4-MyD88 BLA | hit rate 50% among 350;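 active = mean inhibition across three repeat runs above about 25% carried over from the earlier screen, limit read from the data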
BLA inhibitor ct – counter-screen for TLR4-MyD88 inhibitors: beta-lactamase reporter inhibitors; shares compounds with TLR4-MyD88 BLA; HeLa BLA reporter, CCF4 FRET ratio; inhibition, % at 8.4 µM; hit rate 63% among 350;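 active = mean inhibition over three repeats above about 26% taken from the earlier screen, limit read from the data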;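 also: HeLa cells stably expressing beta-lactamase reporter as counterscreen for TLR4-MyD88 inhibitors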
Dynein inh conf – dynein cargo transport inhibition, confirmation | hit rate 69% among 1,000 | shares compounds with Dynein cargo inh | 3617.4 GR-EGFP nuclear translocation imaging, dexamethasone-induced | AID 463116 | calls only at 20 µM;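 active = inhibition of receptor movement into the nucleus at or above a set limit in both runs, with normal cell brightness and cell count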;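 also: dexamethasone at 1 µM final in well for 30 min; nuclear minus cytoplasmic GR-EGFP mean intensity difference in channel 2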
Numbers stand for hits; n = inactive; x = no result shown.

SMILES | ABHD5 PLIN5 PPI | NOD2-RIPK2 inh | Dynein cargo inh | TLR9-MyD88 block | Beta2AR agonist | TLR4-MyD88 BLA | TLR4 MyD88 cnf | BLA inhibitor ct | others
C#CCOCCOCCOCCNc1nc(N2CCN(C(=O)CCCCCCCCCCNC(=O)[C@H](CCCCN)n3cc(C)nn3)CC2)nc(N2CCN(C(=O)CCCCCCCCCCNC(=O)[C@H](CCCCN)n3cc(CCCC(=O)O)nn3)CC2)n1 | n | n | x | n | n | x | x | x
C[C@H]1CN([C@@H](C)CO)S(=O)(=O)c2ccc(Br)cc2O[C@H]1CN(C)S(=O)(=O)c1ccccc1 | n | n | x | n | x | x | x | x
CC(O)CN(Cc1cccc(Cl)c1)CC(C)O (configuration not stated) | n | n | n | n | n | 28 | n | n
COC(=O)CNC(=O)CN1C(=O)N(c2ccccc2)C(N(O)C(=O)Nc2ccccc2)C1(C)C (configuration not stated) | n | n | n | n | n | n | x | x
CCNC(=O)c1ccccc1CCc1ccccc1 | n | n | n | n | n | n | x | x
CC1CCN(Cc2ccc(-c3nn[nH]n3)cc2)CC1 | n | n | n | n | n | 27 | n | n
CCOC1=C2[C@@H](CN(S(=O)(=O)c3ccc(C)cc3)[C@H]2c2ccccc2F)[C@H]2C(=O)NC(=O)[C@H]2C1 | n | n | x | x | x | x | x | x
CC(=O)c1ccc(OCc2cc(C(=O)N(C)Cc3nc4c(C)cccc4[nH]3)no2)cc1 | n | n | x | n | n | x | x | x
COc1cccc(-c2cc(C(F)(F)F)c3c(N)c(C#N)sc3n2)c1 | x | x | n | x | x | 27 | n | 49
Cn1nc(-c2ccccc2)c2nc3ccccc3nc21 | n | n | n | n | n | 28 | n | 44
O=c1c2ccccc2sn1-c1ccccc1F | n | n | x | n | x | x | x | x
Cc1n[nH]c(C)c1NC(=O)c1cc([N+](=O)[O-])ccc1Cl | n | n | n | n | n | 27 | n | n
CCN(CC)c1ccc(/C=C(\C#N)c2nc(-c3cccs3)c(NC(C)=O)s2)cc1 | x | x | n | x | x | 28 | 28 | 51
Cc1nc2ccc(C(=O)N3CCN(c4ccccc4)CC3)cn2c1N(C)C(=O)CCc1ccccc1 | n | n | x | x | x | x | x | x
Cc1c(NC(=O)CSc2nnc(-c3cccc(Cl)c3)o2)c(=O)n(-c2ccccc2)n1C | n | n | n | n | n | 29 | n | n
O=C(NCc1ccc2c(c1)OCO2)C1CC(=O)N(c2ccc(F)cc2)C1 (configuration not stated) | n | n | n | n | n | 25 | n | n
Cn1c(-c2ccc(C=O)s2)nc2c3ccccc3c3ccccc3c21 | n | n | n | n | n | 47 | 40 | 61
COc1ccc(CNCC(=O)Nc2cc(OC)cc(OC)c2)cc1 | n | n | x | n | n | x | x | x
O=C1N=c2ccccc2=C1c1sc(Nc2ccc(O)cc2)nc1O | n | n | n | n | n | 27 | n | n
Nc1c(C(=O)NCc2ccco2)c2nc3ccccc3nc2n1CCc1ccccc1 | n | n | n | n | n | n | x | x
Cc1cccc2cc(C#N)c(NCCNC(=O)NC3CCCCC3)nc12 | n | n | n | n | n | 25 | n | n
COc1cc2c3nnc(-c4ccc(F)cc4)c-3cn(Cc3cccc(F)c3)c2cc1OC | n | n | n | n | n | 26 | n | 50
Cc1cc(/C=C2\Sc3ccccc3N2C)cc(C)[n+]1CC1CCCO1 (configuration not stated) | n | n | n | x | n | 36 | n | 41 | Dynein inh conf=n
O=C(CSCc1cccc(Br)c1)N=Nc1c(O)[nH]c2ccccc12 | n | n | n | n | n | n | x | x
O=C(Nc1ccc2oc(-c3cccnc3)nc2c1)c1ccc([N+](=O)[O-])o1 | n | n | n | n | n | 30 | n | n
SMILES | ABHD5 PLIN5 PPI | NOD2-RIPK2 inh | Dynein cargo inh | TLR9-MyD88 block | Beta2AR agonist | TLR4-MyD88 BLA | TLR4 MyD88 cnf | BLA inhibitor ct | others
CN(C)c1ccc(/C=C/c2cc[n+](C)cc2)cc1 | n | n | n | n | n | 26 | n | n
O=C(NCCCc1ccccc1)c1ccccc1 | n | n | n | n | n | 26 | n | n
O=C1OC(Nc2ccc(F)cc2F)c2ccccc21 (configuration not stated) | n | n | n | n | n | n | x | x
CCCCC(CC)Cn1c2nc3ccccc3nc2c2c(=N)oc(C)nc21 (configuration not stated) | x | x | n | x | x | 48 | n | n
CC(C)=N/N=c1\scc(C)n1Cc1ccco1 | n | n | n | n | n | n | x | x
CC(C)C[C@@H](COCc1cccc(C(F)(F)F)c1)N1CCN(C(=O)c2ccc(C(F)(F)F)cc2)CCC1=O | n | n | x | x | x | x | x | x
COc1ccc(CNC(=O)C2(C)Cc3c(-c4ccc(N(C)C)cc4)ccnc3O2)cc1OC (configuration not stated) | n | n | x | x | x | x | x | x
CCC(C)Sc1ccc(-c2nc3cc(C)ccn3c2NC2CCCCC2)cc1 (configuration not stated) | n | n | x | n | n | x | x | x
COc1ccc(S(=O)(=O)Cc2ccc(C(=O)NCc3ccccc3)o2)cc1 | n | n | x | n | n | x | x | x
Cc1cc(F)ccc1-c1cc(C(=O)NC2CCCCC2)[nH]n1 | n | n | x | x | x | x | x | x
CN1CCN(C2CN(Cc3cn(Cc4ccc(C(F)(F)F)cc4)nn3)S(=O)(=O)C2)CC1 (configuration not stated) | n | n | x | x | x | x | x | x
CCCCCCNC(=O)C(C#N)c1nc2ccccc2nc1N1CCCC1 (configuration not stated) | n | n | n | n | n | 38 | 29 | n
O=C(Cn1ncc(Cl)c(Cl)c1=O)N1CCc2ccccc21 | n | n | n | n | 54 | 27 | n | n
CCCCn1nc(-c2ccccc2)c2nc3ccccc3nc21 | x | x | n | x | x | 49 | 47 | 50
O=C(Nc1ccc(OC(F)F)cc1)c1ncc(Cl)c(Cl)c1Cl | n | n | n | n | n | n | x | x
O=C(Nc1ccc(F)cc1)C1CCN(S(=O)(=O)c2cccc3nonc23)CC1 | n | n | x | n | n | x | x | x
CCn1c(SCC#N)nc2cc(S(=O)(=O)N3CCOCC3)ccc21 | n | n | x | n | n | x | x | x
Cc1cc(C)n(C(=O)N(c2ccccc2)c2ccccc2)n1 | n | n | x | n | n | x | x | x
N#CC1CC(c2ccc([N+](=O)[O-])cc2)=NN1c1ccc([N+](=O)[O-])cc1 (configuration not stated) | n | n | n | n | n | 56 | 56 | 83
Oc1ccc2ccccc2c1/C=N/Nc1nnc(-c2ncc[nH]2)c2ccccc12 | n | n | n | n | n | 33 | n | 50
CNC(=O)c1sc(N2N=C3/C(=C/c4ccccc4)CCCC3C2c2ccccc2)nc1C (configuration not stated) | n | n | n | n | n | 28 | n | 54
